The values below come from ChEMBL document CHEMBL1933006, “Mechanistic analysis of muraymycin analogues: a guide to the design of MraY inhibitors” (J Med Chem, 2011).

≈ marks a conversion by molar mass, not a printed value.

Type in all cases: functional
Assay [1] relates to Staphylococcus aureus. In words: Antibacterial activity against methicillin-resistant Staphylococcus aureus isolate SR3637 after 20 hrs by broth microdilution method. Conditions: isolate SR3637, 20 h. The procedure, abridged:
(§1)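 NCCLS broth microdilution in cation-adjusted Mueller–Hinton broth. Serial 2-fold compound dilutions were inoculated with 5 × 10⁴ CFU per 0.1 mL and incubated at 35 °C for 20 h before scoring the MIC.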
On the technique in general: In broth dilution the organism is exposed to a series of concentrations in liquid medium.

Assay [2] relates to Staphylococcus aureus. In words: Antibacterial activity against methicillin-sensitive […] Staphylococcus aureus ATCC 29213 after 20 hrs by broth microdilution method. Conditions: ATCC 29213, 20 h. The procedure, abridged:
as §1

The test system of assay [3] is Enterococcus faecalis. Description: Antibacterial activity against Enterococcus faecalis ATCC 29212 after 20 hrs by broth microdilution method. Conditions: ATCC 29212, 20 h. The gist of the method: as §1
For assay [4], the system named is Enterococcus faecalis. Description: Antibacterial activity against vancomycin-resistant Enterococcus faecalis SR7914 after 20 hrs by broth microdilution method. The conditions noted are these: SR7914, 20 h. The procedure, abridged:
as §1

Assay [5] relates to Enterococcus faecium. In words: Antibacterial activity against vancomycin-resistant Enterococcus faecium SR7917 after 20 hrs by broth microdilution method. Conditions: SR7917, 20 h. The gist of the method:
as §1

The test system of assay [6] is Enterococcus faecium. Description: Antibacterial activity against Enterococcus faecium ATCC 19434 after 20 hrs by broth microdilution method. The conditions noted are these: ATCC 19434, 20 h. The gist of the method:
as §1

The term MIC denotes the smallest concentration in the dilution series that meets the test's criterion for growth inhibition. As for `CCCCCCCCCCCCCCC[C@@H](NC(=O)[C@H](CCCN)NC(=O)N[C@H](C(=O)O)C(C)C)C(=O)NCCCN[C@H](C(=O)O)[C@H](O[C@@H]1O[C@H](CN)[C@@H](O)[C@H]1O)[C@H]1O[C@@H](n2ccc(=O)[nH]c2=O)[C@H](O)[C@@H]1O`, the MIC in the assay on Staphylococcus aureus [1] was determined as 8 µg/mL (≈ 7.77 µM); with Staphylococcus aureus [2] it was 4 µg/mL (≈ 3.88 µM); against Enterococcus faecalis [3], 8 µg/mL (≈ 7.77 µM); against Enterococcus faecalis [4], 8 µg/mL (≈ 7.77 µM); against Enterococcus faecium [5], 8 µg/mL (≈ 7.77 µM).

Consider `CCCCCCCCCCCCCCC[C@H](NC(=O)[C@@H](N)CCCN)C(=O)NCCCN[C@H](C(=O)O)[C@H](O[C@@H]1O[C@H](CN)[C@@H](O)[C@H]1O)[C@H]1O[C@@H](n2ccc(=O)[nH]c2=O)[C@H](O)[C@@H]1O`, for which the minimal inhibitory concentration (MIC) is 4 µg/mL (≈ 4.51 µM) in the assay with Staphylococcus aureus [1]; 4 µg/mL (≈ 4.51 µM) with Staphylococcus aureus [2]; 4 µg/mL (≈ 4.51 µM) in the assay on Enterococcus faecalis [3]; 4 µg/mL (≈ 4.51 µM) against Enterococcus faecalis [4]; 8 µg/mL (≈ 9.02 µM) with Enterococcus faecium [5].

As to `CCCCCCCCCCCCCCC[C@@H](NC(=O)[C@@H](N)[C@@H]1CCNC(=N)N1)C(=O)NCCCN[C@H](C(=O)O)[C@H](O[C@@H]1O[C@H](CN)[C@@H](O)[C@H]1O)[C@H]1O[C@@H](n2ccc(=O)[nH]c2=O)[C@H](O)[C@@H]1O`, the MIC in the assay on Staphylococcus aureus [1] came out at 8 µg/mL (≈ 8.63 µM); in the assay on Staphylococcus aureus [2] it was 8 µg/mL (≈ 8.63 µM); in the assay on Enterococcus faecalis [3], 4 µg/mL (≈ 4.31 µM); against Enterococcus faecalis [4], 8 µg/mL (≈ 8.63 µM); with Enterococcus faecium [5], 8 µg/mL (≈ 8.63 µM).

Take `CCCCCCCCCCCCCCC[C@H](NC(=O)[C@H](CCCN)NC(=O)N[C@H](C(=O)O)C(C)C)C(=O)NCCCN[C@H](C(=O)O)[C@H](O[C@@H]1O[C@H](CN)[C@@H](O)[C@H]1O)[C@H]1O[C@@H](n2ccc(=O)[nH]c2=O)[C@H](O)[C@@H]1O`: the MIC in the assay with Staphylococcus aureus [1] was 2 µg/mL (≈ 1.94 µM); with Staphylococcus aureus [2], 4 µg/mL (≈ 3.88 µM); against Enterococcus faecalis [3] it was 8 µg/mL (≈ 7.77 µM); in the assay with Enterococcus faecalis [4], 8 µg/mL (≈ 7.77 µM); against Enterococcus faecium [5], 4 µg/mL (≈ 3.88 µM).

As to `CCCCCCCCCCCCCCC[C@H](NC(=O)[C@@H](N)CCCNC(=N)N)C(=O)NCCCN[C@H](C(=O)O)[C@H](O[C@@H]1O[C@H](CN)[C@@H](O)[C@H]1O)[C@H]1O[C@@H](n2ccc(=O)[nH]c2=O)[C@H](O)[C@@H]1O`, the MIC in the assay on Staphylococcus aureus [1], against Staphylococcus aureus [2], with Enterococcus faecalis [3], in the assay with Enterococcus faecalis [4] and in the assay on Enterococcus faecium [5] was 4 µg/mL (≈ 4.31 µM) throughout.

Consider `CCCCCCCCCCCCCCC[C@H](NC(=O)[C@@H](N)CCCSC)C(=O)NCCCN[C@H](C(=O)O)[C@H](O[C@@H]1O[C@H](CN)[C@@H](O)[C@H]1O)[C@H]1O[C@@H](n2ccc(=O)[nH]c2=O)[C@H](O)[C@@H]1O`, for which the MIC stood at 8 µg/mL (≈ 8.71 µM) in the assay with Staphylococcus aureus [1]; 8 µg/mL (≈ 8.71 µM) against Staphylococcus aureus [2]; 4 µg/mL (≈ 4.36 µM) against Enterococcus faecalis [3]; 4 µg/mL (≈ 4.36 µM) with Enterococcus faecalis [4]; 8 µg/mL (≈ 8.71 µM) with Enterococcus faecium [5].

With `CCCCCCCCCCCCCCC[C@H](NC(=O)[C@@H](NC(=O)N[C@H](C(=O)O)C(C)C)[C@H]1CCNC(=N)N1)C(=O)NCCCN[C@H](C(=O)O)[C@H](O[C@@H]1O[C@H](CN)[C@@H](O)[C@H]1O)[C@H]1O[C@@H](n2ccc(=O)[nH]c2=O)[C@H](O)[C@@H]1O`, the MIC was 2 µg/mL (≈ 1.87 µM) with Staphylococcus aureus [1]; 2 µg/mL (≈ 1.87 µM) with Staphylococcus aureus [2]; 2 µg/mL (≈ 1.87 µM) against Enterococcus faecalis [3]; 4 µg/mL (≈ 3.74 µM) in the assay on Enterococcus faecalis [4]; 2 µg/mL (≈ 1.87 µM) against Enterococcus faecium [5].

For the molecule `CCCCOc1ccc(-c2ccc(CC[C@@H](NC(=O)[C@@H](NC(=O)N[C@H](C(=O)O)C(C)C)[C@@H]3CCNC(=N)N3)C(=O)NCCCN[C@H](C(=O)O)[C@H](O[C@@H]3O[C@H](CN)[C@@H](O)[C@H]3O)[C@H]3O[C@@H](n4ccc(=O)[nH]c4=O)[C@H](O)[C@@H]3O)cc2)cc1`, the MIC in the assay on Staphylococcus aureus [1] was 64 µg/mL (≈ 57.5 µM); in the assay on Staphylococcus aureus [2], 64 µg/mL (≈ 57.5 µM); in the assay on Enterococcus faecalis [3] it was 32 µg/mL (≈ 28.8 µM); in the assay on Enterococcus faecalis [4] it was 64 µg/mL (≈ 57.5 µM); against Enterococcus faecium [5] it was 8 µg/mL (≈ 7.19 µM); against Enterococcus faecium [6] it was 4 µg/mL (≈ 3.6 µM).

As for `CCCCCCCCCCCCCCC[C@@H](NC(=O)[C@@H](NC(=O)OCc1ccccc1)[C@@H]1CCNC(=N)N1)C(=O)NCCCN[C@H](C(=O)O)[C@H](O[C@@H]1O[C@H](CN)[C@@H](O)[C@H]1O)[C@H]1O[C@@H](n2ccc(=O)[nH]c2=O)[C@H](O)[C@@H]1O`, the minimum inhibitory concentration (MIC) came to 8 µg/mL (≈ 7.54 µM) in the assay on Staphylococcus aureus [1]; 8 µg/mL (≈ 7.54 µM) in the assay on Staphylococcus aureus [2]; 4 µg/mL (≈ 3.77 µM) with Enterococcus faecalis [3]; 4 µg/mL (≈ 3.77 µM) with Enterococcus faecalis [4]; 4 µg/mL (≈ 3.77 µM) with Enterococcus faecium [5].

Consider `CCCCCCCCCCCCCCC[C@@H](NC(=O)[C@@H](NC(=O)N[C@H](C(=O)O)C(C)C)[C@H]1CCNC(=N)N1)C(=O)NCCCN[C@H](C(=O)O)[C@H](O[C@@H]1O[C@H](CN)[C@@H](O)[C@H]1O)[C@H]1O[C@@H](n2ccc(=O)[nH]c2=O)[C@H](O)[C@@H]1O`, for which the MIC was found to be 2 µg/mL (≈ 1.87 µM) in the assay with Staphylococcus aureus [1]; 4 µg/mL (≈ 3.74 µM) in the assay with Staphylococcus aureus [2]; 2 µg/mL (≈ 1.87 µM) in the assay on Enterococcus faecalis [3]; 4 µg/mL (≈ 3.74 µM) with Enterococcus faecalis [4]; 4 µg/mL (≈ 3.74 µM) against Enterococcus faecium [5].

Take `CN[C@H](CC(C)C)C(=O)N[C@H]1C(=O)N[C@@H](CC(N)=O)C(=O)N[C@H]2C(=O)N[C@H]3C(=O)N[C@H](C(=O)N[C@H](C(=O)O)c4cc(O)cc(O)c4-c4cc3ccc4O)[C@H](O)c3ccc(c(Cl)c3)Oc3cc2cc(c3O[C@@H]2O[C@H](CO)[C@@H](O)[C@H](O)[C@H]2O[C@H]2C[C@](C)(N)[C@H](O)[C@H](C)O2)Oc2ccc(cc2Cl)[C@H]1O` [VANCOMYCIN]: the minimum inhibitory concentration (MIC) is 1 µg/mL (≈ 0.69 µM) with Enterococcus faecalis [3], more than 64 µg/mL in the assay with Enterococcus faecalis [4] and more than 64 µg/mL against Enterococcus faecium [5].

`CCCCCCCCCCCCCCC[C@H](NC(=O)[C@H](CCCNC(=N)N)NC(=O)N[C@H](C(=O)O)C(C)C)C(=O)NCCCN[C@H](C(=O)O)[C@H](O[C@@H]1O[C@H](CN)[C@@H](O)[C@H]1O)[C@H]1O[C@@H](n2ccc(=O)[nH]c2=O)[C@H](O)[C@@H]1O`: the MIC in the assay on Staphylococcus aureus [1] was 2 µg/mL (≈ 1.87 µM); with Staphylococcus aureus [2] it was 2 µg/mL (≈ 1.87 µM); in the assay on Enterococcus faecalis [3], 2 µg/mL (≈ 1.87 µM); against Enterococcus faecalis [4], 2 µg/mL (≈ 1.87 µM); against Enterococcus faecium [5], 1 µg/mL (≈ 0.933 µM).

As to `CCCCCCCCCCCCCCC[C@H](NC(=O)[C@@H](NC(=O)OCc1ccccc1)[C@@H]1CCNC(=N)N1)C(=O)NCCCN[C@H](C(=O)O)[C@H](O[C@@H]1O[C@H](CN)[C@@H](O)[C@H]1O)[C@H]1O[C@@H](n2ccc(=O)[nH]c2=O)[C@H](O)[C@@H]1O`, the MIC in the assay on Staphylococcus aureus [1] came out at 8 µg/mL (≈ 7.54 µM); in the assay on Staphylococcus aureus [2], 8 µg/mL (≈ 7.54 µM); against Enterococcus faecalis [3], 4 µg/mL (≈ 3.77 µM); with Enterococcus faecalis [4] it was 4 µg/mL (≈ 3.77 µM); against Enterococcus faecium [5] it was 8 µg/mL (≈ 7.54 µM).

Consider `CCCCCCCCCCCCCCC[C@H](NC(=O)[C@@H](N)[C@@H]1CCNC(=N)N1)C(=O)NCCCN[C@H](C(=O)O)[C@H](O[C@@H]1O[C@H](CN)[C@@H](O)[C@H]1O)[C@H]1O[C@@H](n2ccc(=O)[nH]c2=O)[C@H](O)[C@@H]1O`, for which the MIC stood at 8 µg/mL (≈ 8.63 µM) against Staphylococcus aureus [1]; 8 µg/mL (≈ 8.63 µM) with Staphylococcus aureus [2]; 4 µg/mL (≈ 4.31 µM) with Enterococcus faecalis [3]; 4 µg/mL (≈ 4.31 µM) against Enterococcus faecalis [4]; 8 µg/mL (≈ 8.63 µM) in the assay on Enterococcus faecium [5].

For the molecule `CCCCCCCCCCCCCCC[C@@H](NC(=O)[C@H](CCCNC(=N)N)NC(=O)N[C@H](C(=O)O)C(C)C)C(=O)NCCCN[C@H](C(=O)O)[C@H](O[C@@H]1O[C@H](CN)[C@@H](O)[C@H]1O)[C@H]1O[C@@H](n2ccc(=O)[nH]c2=O)[C@H](O)[C@@H]1O`, the MIC against Staphylococcus aureus [1] was 4 µg/mL (≈ 3.73 µM); with Staphylococcus aureus [2], 4 µg/mL (≈ 3.73 µM); in the assay on Enterococcus faecalis [3], 4 µg/mL (≈ 3.73 µM); with Enterococcus faecalis [4] it was 4 µg/mL (≈ 3.73 µM); against Enterococcus faecium [5] it was 2 µg/mL (≈ 1.87 µM).
